# Reference: ChEMBL document CHEMBL1144801, “Synthesis of new benzimidazole linked pyrrolo[2,1-c][1,4]benzodiazepine conjugates with efficient DNA-binding affinity and potent cytotoxicity” (Bioorg Med Chem Lett, 2008)
# The source made the active and inactive calls. The calls are words filed in the database; no cut-off is given here.
# What was measured:
# DNA = test: Binding affinity to calf thymus DNA at 1:5 (compound:DNA) molar ratio in 37degC after 18 hrs by thermal denaturation studies; assay type: nucleic-acid assay; settings: Bos taurus
# How it was run: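 Calf thymus DNA with ligand at a 1:5 ligand:DNA molar ratio in aqueous 10 mM sodium phosphate + 1 mM EDTA, pH 7.00. Mixtures were incubated at 37 °C and read at 0 h and 18 h. The read-out was the shift in helix melting temperature (ΔTm) relative to CT-DNA alone.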
# Bacilli = test: Inhibition of Bacillus amyloli BamH1 restriction endonuclease-mediated pBR322 cleavage by RED100-restriction endonuclease digestion assay
# How it was run: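 Plasmid pBR322 exposed to the conjugate, then digested with BamH1 (20 U) for 1 h at 37 °C. Cut and uncut products separated by agarose gel electrophoresis and visualized by ethidium bromide staining under UV. Controls were untreated pBR322 and a complete BamH1 digest.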
# MDA-MB-231 = test: Cytotoxicity against human MDA-MB-231 cells; assay type: functional
# SF-539 = test: Cytotoxicity against human SF539 cells; assay type: functional
# OVCAR-4 = test: Cytotoxicity against human OVCAR4 cells; assay type: functional
# MCF7 = test: Cytotoxicity against human MCF7 cells; assay type: functional
# SNB-19 = test: Cytotoxicity against human SNB19 cells; assay type: functional
# K562 = test: Cytotoxicity against human K562 cells; assay type: functional
# ACHN = test: Cytotoxicity against human ACHN cells; assay type: functional
# HCC 2998 = test: Cytotoxicity against human HCC2998 cells; assay type: functional
# UO-31 = test: Cytotoxicity against human UO31 cells; assay type: functional
# NCI-H322M = test: Cytotoxicity against human NCI-H322M cells; assay type: functional
# T47D = test: Cytotoxicity against human T47D cells; assay type: functional
# MDA-MB-435 = test: Cytotoxicity against human MDA-MB-435 cells; assay type: functional
# HCT-116 = test: Cytotoxicity against human HCT116 cells; assay type: functional
# Malme-3M = test: Cytotoxicity against human MALME3M cells; assay type: functional
# UACC-257 = test: Cytotoxicity against human UACC257 cells; assay type: functional
# RXF 393 = test: Cytotoxicity against human RXF393 cells; assay type: functional
# OVCAR-3 = test: Cytotoxicity against human OVCAR-3 cells; assay type: functional
# SF-268 = test: Cytotoxicity against human SF268 cells; assay type: functional
# HOP-92 = test: Cytotoxicity against human HOP92 cells; assay type: functional
# OVCAR-5 = test: Cytotoxicity against human OVCAR5 cells; assay type: functional
# NCI-H460 = test: Cytotoxicity against human NCI-H460 cells; assay type: functional
# NCI-H226 = test: Cytotoxicity against human NCI-H226 cells; assay type: functional
# CCRF-CEM = test: Cytotoxicity against human CCRF-CEM cells; assay type: functional
# HCT-15 = test: Cytotoxicity against human HCT15 cells; assay type: functional
# SNB-75 = test: Cytotoxicity against human SNB75 cells; assay type: functional
# U-251 = test: Cytotoxicity against human U251 cells; assay type: functional
# Hs-578T = test: Cytotoxicity against human HS578T cells; assay type: functional
# SK-OV-3 = test: Cytotoxicity against human SKOV3 cells; assay type: functional
# DU-145 = test: Cytotoxicity against human DU145 cells; assay type: functional
# NCI-H522 = test: Cytotoxicity against human NCI-H522 cells; assay type: functional
# TK-10 = test: Cytotoxicity against human TK10 cells; assay type: functional
# SK-MEL-2 = test: Cytotoxicity against human SKMEL2 cells; assay type: functional
# SN12C = test: Cytotoxicity against human SN12C cells; assay type: functional
# COLO 205 = test: Cytotoxicity against human COLO205 cells; assay type: functional
# SR = test: Cytotoxicity against human SR cells; assay type: functional
# EKVX = test: Cytotoxicity against human EKVX cells; assay type: functional
# RPMI-8226 = test: Cytotoxicity against human RPMI8226 cells; assay type: functional
# BT-549 = test: Cytotoxicity against human BT549 cells; assay type: functional
# [1] = Cytotoxicity against human OVCAR1 cells; assay type: functional
# A549 = test: Cytotoxicity against human A549 cells; assay type: functional
# SK-MEL-28 = test: Cytotoxicity against human SKMEL28 cells; assay type: functional
# LOX IMVI = test: Cytotoxicity against human LOXIMVI cells; assay type: functional
# M14 = test: Cytotoxicity against human M14 cells; assay type: functional
# UACC-62 = test: Cytotoxicity against human UACC62 cells; assay type: functional
# KM12 = test: Cytotoxicity against human KM12 cells; assay type: functional
# SW-620 = test: Cytotoxicity against human SW620 cells; assay type: functional
# A498 = test: Cytotoxicity against human A498 cells; assay type: functional
# OVCAR-8 = test: Cytotoxicity against human OVCAR8 cells; assay type: functional
# MDA-MB-468 = test: Cytotoxicity against human MDA-MB-468 cells; assay type: functional
# MOLT-4 = test: Cytotoxicity against human MOLT4 cells; assay type: functional
# 786-0 = test: Cytotoxicity against human 786-0 cells; assay type: functional
# HT-29 = test: Cytotoxicity against human HT29 cells; assay type: functional
# SK-MEL-5 = test: Cytotoxicity against human SKMEL5 cells; assay type: functional
# [2] = Cytotoxicity against human HL60(TB) cells; assay type: functional, HL-60(TB); settings: HL-60
# CAKI-1 = test: Cytotoxicity against human CAKI1 cells; assay type: functional
# NCI/ADR-RES = test: Cytotoxicity against human NCI/ADR-RES cells; assay type: functional
# NCI-H23 = test: Cytotoxicity against human NCI-H23 cells; assay type: functional
# HOP-62 = test: Cytotoxicity against human HOP62 cells; assay type: functional
compound,measurement,setting,value
COc1cc2c(cc1OCCCCCn1c(-c3cccs3)nc3ccccc31)N=C[C@@H]1CCCN1C2=O,ΔTm,DNA,6.1 °C
COc1cc2c(cc1OCCCCn1c(-c3ccco3)nc3ccccc31)N=C[C@@H]1CCCN1C2=O,Activity,Bacilli,inactive
same,ΔTm,DNA,0 °C
COc1cc2c(cc1OCCCn1c(-c3ccco3)nc3ccccc31)N=C[C@@H]1CCCN1C2=O,ΔTm,DNA,6.1 °C
COc1cc2c(cc1OCCCCn1c(-c3cccs3)nc3ccccc31)N=C[C@@H]1CCCN1C2=O,GI50,MDA-MB-231,1.39 µM
same,GI50,SF-539,1.72 µM
same,ΔTm,DNA,1 °C
same,GI50,OVCAR-4,1.61 µM
same,GI50,MCF7,0.66 µM
same,GI50,SNB-19,1.53 µM
same,GI50,K562,15.5 µM
same,GI50,ACHN,2.81 µM
same,GI50,HCC 2998,2.08 µM
same,GI50,UO-31,1.23 µM
same,GI50,NCI-H322M,2.7 µM
same,GI50,T47D,0.5 µM
same,GI50,MDA-MB-435,1.39 µM
same,GI50,HCT-116,1.75 µM
same,GI50,Malme-3M,1.74 µM
same,GI50,UACC-257,2.54 µM
same,GI50,RXF 393,1.34 µM
same,GI50,OVCAR-3,1.72 µM
same,GI50,SF-268,1.8 µM
same,GI50,HOP-92,1.33 µM
same,GI50,OVCAR-5,3.27 µM
same,GI50,NCI-H460,1.55 µM
same,GI50,NCI-H226,2.13 µM
same,GI50,CCRF-CEM,0.24 µM
same,GI50,HCT-15,3.19 µM
same,GI50,SNB-75,1.22 µM
same,GI50,U-251,1.77 µM
same,GI50,Hs-578T,1.7 µM
same,GI50,SK-OV-3,3.32 µM
same,GI50,DU-145,1.32 µM
same,GI50,NCI-H522,1.04 µM
same,GI50,TK-10,2.09 µM
same,GI50,SK-MEL-2,1.47 µM
same,GI50,SN12C,2.5 µM
same,GI50,COLO 205,1.07 µM
same,GI50,SR,0.45 µM
same,GI50,EKVX,3.36 µM
same,GI50,RPMI-8226,0.31 µM
same,GI50,BT-549,0.41 µM
same,GI50,[1],0.75 µM
same,GI50,A549,3.22 µM
same,GI50,SK-MEL-28,1.53 µM
same,GI50,LOX IMVI,0.78 µM
same,GI50,M14,1.35 µM
same,GI50,UACC-62,1.57 µM
same,GI50,KM12,1.92 µM
same,GI50,SW-620,1.84 µM
same,GI50,A498,1.68 µM
same,GI50,OVCAR-8,2.58 µM
same,GI50,MDA-MB-468,0.33 µM
same,GI50,MOLT-4,3.79 µM
same,GI50,786-0,1.71 µM
same,GI50,HT-29,1.97 µM
same,GI50,SK-MEL-5,1.09 µM
same,GI50,[2],5.18 µM
same,GI50,CAKI-1,0.94 µM
same,GI50,NCI/ADR-RES,3.24 µM
same,GI50,NCI-H23,2.05 µM
COc1cc2c(cc1OCCCn1c(-c3cccs3)nc3ccccc31)N=C[C@@H]1CCCN1C2=O,ΔTm,DNA,5.1 °C
COc1cc2c(cc1OCCCCCn1c(-c3ccco3)nc3ccccc31)N=C[C@@H]1CCCN1C2=O,Activity,Bacilli,Active
same,GI50,MDA-MB-231,0.01 µM
same,GI50,SF-539,< 0.01 µM
same,ΔTm,DNA,7 °C
same,GI50,OVCAR-4,< 0.01 µM
same,GI50,MCF7,< 0.01 µM
same,GI50,SNB-19,< 0.01 µM
same,GI50,K562,< 0.01 µM
same,GI50,ACHN,< 0.01 µM
same,GI50,UO-31,0.1 µM
same,GI50,NCI-H322M,0.03 µM
same,GI50,T47D,< 0.01 µM
same,GI50,MDA-MB-435,< 0.01 µM
same,GI50,HCT-116,< 0.01 µM
same,GI50,Malme-3M,0.01 µM
same,GI50,UACC-257,< 0.01 µM
same,GI50,RXF 393,< 0.01 µM
same,GI50,OVCAR-3,< 0.01 µM
same,GI50,SF-268,< 0.01 µM
same,GI50,HOP-92,0.01 µM
same,GI50,OVCAR-5,< 0.01 µM
same,GI50,NCI-H460,< 0.01 µM
same,GI50,NCI-H226,< 0.01 µM
same,GI50,CCRF-CEM,< 0.01 µM
same,GI50,HCT-15,0.02 µM
same,GI50,SNB-75,< 0.01 µM
same,GI50,U-251,< 0.01 µM
same,GI50,Hs-578T,< 0.01 µM
same,GI50,SK-OV-3,< 0.01 µM
same,GI50,DU-145,0.02 µM
same,GI50,NCI-H522,< 0.01 µM
same,GI50,TK-10,0.01 µM
same,GI50,SK-MEL-2,0.02 µM
same,GI50,SN12C,< 0.01 µM
same,GI50,COLO 205,< 0.01 µM
same,GI50,SR,< 0.01 µM
same,GI50,EKVX,< 0.01 µM
same,GI50,RPMI-8226,< 0.01 µM
same,GI50,BT-549,< 0.01 µM
same,GI50,[1],0.01 µM
same,GI50,A549,< 0.01 µM
same,GI50,SK-MEL-28,< 0.01 µM
same,GI50,LOX IMVI,< 0.01 µM
same,GI50,M14,< 0.01 µM
same,GI50,UACC-62,< 0.01 µM
same,GI50,KM12,< 0.01 µM
same,GI50,HOP-62,< 0.01 µM
same,GI50,SW-620,< 0.01 µM
same,GI50,A498,< 0.01 µM
same,GI50,OVCAR-8,< 0.01 µM
same,GI50,MDA-MB-468,< 0.01 µM
same,GI50,MOLT-4,< 0.01 µM
same,GI50,786-0,< 0.01 µM
same,GI50,HT-29,< 0.01 µM
same,GI50,SK-MEL-5,< 0.01 µM
same,GI50,[2],< 0.01 µM
same,GI50,CAKI-1,< 0.01 µM
same,GI50,NCI/ADR-RES,0.23 µM
same,GI50,NCI-H23,< 0.01 µM
COc1cc2c(cc1OCCCn1c(-c3ccco3)nc3ccccc31)NC(=O)[C@@H]1CCCN1C2=O,ΔTm,DNA,0.7 °C
COc1cc2c(cc1OCCCCCn1c(-c3cccs3)nc3ccccc31)NC(=O)[C@@H]1CCCN1C2=O,ΔTm,DNA,0.8 °C
COc1cc2c(cc1O)N=C[C@@H]1CCCN1C2=O,ΔTm,DNA,0.7 °C
